# Assay results from different studies.
# Lines come from different studies, so protocols differ.
# Target: Serine/threonine-protein kinase TAO2 (TAOK2, Homo sapiens, UniProt Q9UL54)
# Sequence (Q9UL54 1-1235, as in one of the studies): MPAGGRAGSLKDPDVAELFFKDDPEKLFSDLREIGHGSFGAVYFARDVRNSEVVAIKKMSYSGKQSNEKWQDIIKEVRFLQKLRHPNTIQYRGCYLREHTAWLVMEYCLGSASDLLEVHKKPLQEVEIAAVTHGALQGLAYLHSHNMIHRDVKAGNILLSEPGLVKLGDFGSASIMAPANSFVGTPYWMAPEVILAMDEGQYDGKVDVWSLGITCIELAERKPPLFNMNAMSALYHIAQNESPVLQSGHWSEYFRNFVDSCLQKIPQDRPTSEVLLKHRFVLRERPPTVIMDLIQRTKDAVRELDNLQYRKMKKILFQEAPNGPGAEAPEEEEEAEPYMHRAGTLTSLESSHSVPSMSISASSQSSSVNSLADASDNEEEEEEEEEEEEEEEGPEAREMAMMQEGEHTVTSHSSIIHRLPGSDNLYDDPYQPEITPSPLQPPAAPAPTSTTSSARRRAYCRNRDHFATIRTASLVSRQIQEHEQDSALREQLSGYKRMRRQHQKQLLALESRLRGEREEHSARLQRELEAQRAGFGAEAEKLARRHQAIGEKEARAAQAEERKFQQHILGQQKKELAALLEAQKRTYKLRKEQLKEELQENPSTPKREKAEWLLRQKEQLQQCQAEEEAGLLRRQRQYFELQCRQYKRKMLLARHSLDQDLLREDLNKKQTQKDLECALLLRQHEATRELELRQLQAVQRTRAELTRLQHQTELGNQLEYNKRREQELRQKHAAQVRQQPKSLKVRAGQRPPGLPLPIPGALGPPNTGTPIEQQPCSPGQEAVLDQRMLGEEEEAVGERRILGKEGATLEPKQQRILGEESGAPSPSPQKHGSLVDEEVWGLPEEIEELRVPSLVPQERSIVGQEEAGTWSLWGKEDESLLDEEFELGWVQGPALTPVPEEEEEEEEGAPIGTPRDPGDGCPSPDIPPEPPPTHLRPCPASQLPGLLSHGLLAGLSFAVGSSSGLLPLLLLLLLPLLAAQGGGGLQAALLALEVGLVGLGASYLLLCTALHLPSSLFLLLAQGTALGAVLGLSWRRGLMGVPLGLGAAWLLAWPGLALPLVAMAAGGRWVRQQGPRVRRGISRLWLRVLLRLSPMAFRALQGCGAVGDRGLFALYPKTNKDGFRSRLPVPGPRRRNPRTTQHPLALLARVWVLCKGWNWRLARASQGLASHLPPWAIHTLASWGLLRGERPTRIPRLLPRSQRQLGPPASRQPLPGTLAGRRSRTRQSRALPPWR
Compound,observed,technique,tested at,remaining binding
Cc1nc(C2CCN(C(=O)c3ccc(OC(F)(F)F)cc3N)CC2)c2ncc(N3CCN(C)CC3)cc2n1,cell-free assay,competition with immobilised ligand,1 µM,100%
c1cncc(-c2cccc(Nc3nccc(NC4CCCCC4)n3)c2)c1,binding,competition with immobilised ligand,10 µM,94%
CNCc1ccccc1-c1csc([C@H](C)Nc2nc(C)nc3cc(OC)c(OC)cc23)c1,cell-free assay,competition with immobilised ligand,1 µM,90%
O=C(NCC1CCOCC1)c1n[nH]cc1NC(=O)c1c(F)cccc1F,binding,competition with immobilised ligand,1 µM,100%
Nc1ncc2c(n1)-c1c([nH]c3ccc(C#CC4CC4)cc13)CCCC2,binding,competition with immobilised ligand,1 µM,90%
O=C(NCCCN1CCOCC1)c1ccc(Nc2nccc(-c3cc4ccccc4s3)n2)cc1,binding,competition with immobilised ligand,1 µM,80%
CN(C)C(=O)Cn1cc(-c2nc([C@@](C)(c3ccc(-c4cnc(N)nc4)cc3)C3CC3)no2)cn1,cell-free assay,competition with immobilised ligand,1 µM,81%
C[C@@H](c1ccc(-n2cnc3c(N)ncnc32)cc1)N1CCc2nn(C)c(Cc3ccccc3)c2C1=O,binding,competition with immobilised ligand,0.1 µM,70%
O=C(c1ccc(Nc2nccc(-c3cc4ccccc4s3)n2)cc1)N1CCC(N2CCCC2)CC1,binding,competition with immobilised ligand,1 µM,71%
C[C@H]1CCN(c2nccc(-c3cnn4ncccc34)n2)C1,binding,,1 µM,70%
COc1ccc2c(c1)O[C@H](c1ccc(OC)c(OC)c1)C[C@@H]2NC(=O)C1(c2ccc3c(c2)OC(F)(F)O3)CC1,cell-free assay,competition with immobilised ligand,1 µM,98%
CNC(=O)[C@@H]1CC[C@@H](n2c(-c3ccc4cnccc4c3)nc3ccc(C(=O)NCc4cccc(C(N)=O)c4)cc32)C1,binding,competition with immobilised ligand,1 µM,98%
N[C@@H]1CCN(c2nccc(-c3cnn4ncccc34)n2)C1,binding,,1 µM,100%
O=C(c1ccc(Nc2ncc(Cl)c(-c3cc4ccccc4s3)n2)cc1)N1CCC(N2CCCC2)CC1,binding,competition with immobilised ligand,1 µM,66%
CN(C)c1nccc(-c2cnc3ncccn23)n1,binding,,1 µM,76%
CCCCN(CCCC)C(=O)CN1C[C@H](c2cc(OC)c3c(c2)OCO3)[C@@H](C(=O)O)[C@@H]1CC(C)(C)CCC,cell-free assay,competition with immobilised ligand,1 µM,71.1%
Cc1cnn2ncc(-c3ccnc(N(C)C)n3)c2c1,binding,,1 µM,94%
CCc1ccccc1C(=O)Nc1n[nH]c2c(C)c(F)c(C3C(C#N)=C(C)N(C)C(C)=C3C#N)cc12,cell-free assay,competition with immobilised ligand,1 µM,96%
CN(CCCC(F)(F)F)c1nccc(-c2cnn3ncccc23)n1,binding,,1 µM,100%
Cc1nc(Cc2cccc(C(F)(F)F)c2)sc1-c1ccc(C(N)=O)nc1,cell-free assay,competition with immobilised ligand,1 µM,86%
CN(C)c1nccc(-c2cnn3ncccc23)n1,binding,,1 µM,85%
CCN1CCN(Cc2ccc(C(=O)Nc3ccc(C)c(Oc4ccc5c(c4)CC(=O)N5)c3)cc2C(F)(F)F)CC1,binding,competition with immobilised ligand,1 µM,100%
